Activity calls are given as the source filed them. No cut-off for these calls is given here.
Tests used:
[1] = molecular target: T1, GNAQ/GNA11 (Homo sapiens) (UniProt P50148+P29992); assay: Inhibition of Galphaq/11 (unknown origin) expressed in CHO cells coexpressing M1 receptor assessed as reduction in carbachol-induced IP1 accumulation at 10 uM preincubated for 1 hr followed by carbachol stimulation and measured after 1 hr by HTRF assay relative to control; type: cell-based; settings: time 2.0 hrs
[2] = test system: CHO; assay: Induction of morphological changes in chinese hamster CHO cells overexpressing M1 receptor upto 20 uM by light microscopic analysis; type: cell-based, Cricetulus griseus
In short: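 CHO-M₁ cells were treated with compound at 10 or 20 μM for 2 h, and changes in cell morphology were examined by microscopy.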

[3] = test system: 921; assay: Antiproliferative activity against human 92.1 cells assessed as inhibition of cell growth at 5 to 15 uM by CCK8 assay; type: functional, cell-based; settings: dose 5-15 µM, time 24-96 hrs, TDE = time-dependent effect
[4] = molecular target: T1, GNAQ/GNA11 (Homo sapiens); assay: Inhibition of Galphaq/11 (unknown origin) expressed in HEK293 cells cotransfected with AT1R assessed as inhibition of Ang-II induced calcium release at 100 uM preincubated for 30 mins followed by Ang-II addition by Fluo-4AM dye based fluorescence assay; type: cell-based
In short: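 HEK293 cells transfected with AT₁R, washed in HBSS with 0.1% BSA and loaded with Fluo-4 AM for 1 h at 37 °C. Washed, then pretreated with compound at 100 μM for 30 min. AngII at varying concentrations added 20 s into the fluorescence recording. Mean ± SD, n = 3.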

[5] = Induction of apoptosis in human 921 cells assessed as viable cells at 5 uM after 48 hrs by Annexin-V-FITC/propidium iodide staining based flow cytometry (reference value: 93.8%); type: functional; settings: read-out: Activity
[6] = Induction of apoptosis in human 921 cells assessed as early apoptotic cells at 5 uM after 48 hrs by Annexin-V-FITC/propidium iodide staining based flow cytometry (reference value: 3.39%); type: functional
[7] = Induction of apoptosis in human 921 cells assessed as necrotic cells at 5 uM after 48 hrs by Annexin-V-FITC/propidium iodide staining based flow cytometry (reference value: 0.26%); type: functional
[8] = Induction of apoptosis in human 921 cells assessed as viable cells at 15 uM after 48 hrs by Annexin-V-FITC/propidium iodide staining based flow cytometry (reference value: 93.8%); type: functional; settings: read-out: Activity
[9] = Induction of apoptosis in human MP41 cells assessed as late apoptotic cells at 15 uM after 48 hrs by Annexin-V-FITC/propidium iodide staining based flow cytometry (reference value: 3.28%); type: functional
[10] = Induction of apoptosis in human MP41 cells assessed as viable cells at 30 uM after 48 hrs by Annexin-V-FITC/propidium iodide staining based flow cytometry (reference value: 93.6%); type: functional; settings: read-out: Activity
[11] = Induction of apoptosis in human MP41 cells assessed as early apoptotic cells at 30 uM after 48 hrs by Annexin-V-FITC/propidium iodide staining based flow cytometry (reference value: 2.96%); type: functional
[12] = test system: 921; assay: Inhibition of colony formation in human 921 cells at 1 to 5 uM after 9 days by crystal violet staining based light microscopic analysis; type: functional, cell-based; settings: dose 1-5 µM, time 9.0 day
In short: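 Cells seeded 4 × 10³/well, incubated overnight at 37 °C, 5% CO₂, then exposed to compound for 9 days until colonies visible, medium and inhibitor replaced every 3 days. Fixed in 4% paraformaldehyde 15 min, crystal violet-stained 30 min, colonies counted. Repeated twice.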

[13] = Toxicity in nude BALB/c mouse xenografted with human MP41 cells assessed as morphological changes in kidney tissue at 10 to 30 mg/kg, ip administered once daily for 21 days and measured every 3 days by HE staining based assay; type: organism-based; settings: in vivo, 504 h, dose 10-30 mg/kg, time 21 day
In short: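 Nude BALB/c mice bearing serially passaged MP41 tumour slices (tertiary recipients, n = 8/group, randomized) dosed ip daily for 21 days at 10 or 30 mg/kg/d or vehicle. Body weight monitored every 3 days. Tissues collected at sacrifice, fixed in 4% paraformaldehyde 24 h, paraffin-embedded, H&E stained, viewed at ×100.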

[14] = molecular target: T1, GNAQ/GNA11 (Homo sapiens); assay: Inhibition of Galphaq/11 in human 921 cells assessed as reduction in ERK phosphorylation at 15 to 30 uM after 48 hrs by Western blot analysis; type: cell-based; settings: b, dose 15-30 µM
In short: (§1)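 92.1 and MP41 cells plated overnight, then exposed to compound 48 h. Lysed in ice-cold buffer and protein quantified by BCA. Resolved on 8−12% SDS−PAGE and transferred to PVDF. Probed for p-YAP Ser127, total YAP, p-ERK1/2 Thr202/Tyr204 and total ERK1/2, with GAPDH as loading control. ECL detection, triplicate.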

[15] = molecular target: T1, GNAQ/GNA11 (Homo sapiens); assay: Inhibition of Galphaq/11 in human MP41 cells assessed as induction of YAP phosphorylation at 15 to 30 uM after 48 hrs by Western blot analysis; type: cell-based; settings: dose 15-30 µM; in short: as §1
[16] = molecular target: T1, GNAQ/GNA11 (Homo sapiens); assay: Inhibition of Galphaq/11 in human MP41 cells xenografted mouse tumor tissue assessed as inhibition of ERK phosphorylation at 10 to 30 mg/kg, ip administered for 21 consecutive days by Western blot analysis; type: organism-based; settings: dose 10-30 mg/kg, time 21.0 day
In short: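 MP41 xenograft tumours from mice given 10 or 30 mg/kg/day ip for 21 consecutive days were analysed by Western blot. Probed for p-YAP, YAP, p-ERK and ERK, with GAPDH as loading control. Representative of triplicate experiments.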

[17] = Half life in ICR mouse at 10 mg/kg, iv measured upto 24 hrs by LC-MS/MS analysis; type: ADME, organism-based; settings: in vivo
In short: (§2)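 Single dose in male ICR mice, 10 mg/kg iv or 30 mg/kg po, dissolved in 5% DMSO/95% saline. Blood drawn by catheter at 0, 5, 15, 30 min and 1, 2, 4, 6, 8, 24 h. Plasma spun 6800g 6 min at 2−8 °C, stored −80 °C, quantified by LC−MS/MS. Noncompartmental parameters, mean ± SD, n = 6.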

[18] = Tmax in ICR mouse at 10 mg/kg, iv measured upto 24 hrs by LC-MS/MS analysis; type: ADME, organism-based; settings: in vivo
In short: (§3)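 Single-dose PK in male ICR mice (n = 6): 10 mg/kg iv or 30 mg/kg po, vehicle 5% DMSO/95% saline. Blood (30 μL) by catheter at 0, 5, 15, 30 min and 1, 2, 4, 6, 8, 24 h; plasma by centrifugation, stored −80 °C, measured by LC–MS/MS. Parameters from noncompartmental analysis, mean SD.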

[19] = Cmax in ICR mouse at 10 mg/kg, iv measured upto 24 hrs by LC-MS/MS analysis; type: ADME, organism-based; parameters: route intravenous, dose 10 mg/kg, time <=24; settings: in vivo; in short: as §2
[20] = Volume of distribution at steady state in ICR mouse at 10 mg/kg, iv measured upto 24 hrs by LC-MS/MS analysis; type: ADME, organism-based; settings: in vivo, read-out: Vdss; in short: as §3
[21] = Oral bioavailability in ICR mouse at 30 mg/kg measured upto 24 hrs by LC-MS/MS analysis; type: ADME, organism-based; settings: in vivo; in short: as §3

## CC[C@@H](C)[C@H](N)C(=O)N1CCn2cc(-c3ccccc3)nc2[C@@H]1CC1CCCCC1
[1]
  inhibition: 36.5%
[2]
  Activity: Non-Toxic
[3]
  Activity: Tde
[4]
  Activity: Active
[5]
  viability at 5 µM: 90.1%
[6]
  Activity: 6.08%
[7]
  Activity: 0.43%
[8]
  viability at 15 µM: 79.6%
[9]
  Activity: 4.42%
[10]
  viability at 30 µM: 75.7%
[11]
  Activity: 17.9%
[12]
  inhibition: Active
[13]
  Activity: Non-Toxic
[14]
  inhibition: Active
[15]
  inhibition: Active
[16]
  inhibition: Active
[17]
  half-life: 70.2 min
[18]
  Tmax: 4.8 min
[19]
  Cmax: 2610 ng/mL
[20]
  Vd: 4.53 L/kg
[21]
  bioavailability: 92.6%

From ChEMBL document CHEMBL4808167, “Design, Synthesis, and Evaluation of Small Molecule Gαq/11 Protein Inhibitors for the Treatment of Uveal Melanoma” (J Med Chem, 2021)
